KCNK9 inh = blocks the human KCNK9 two-pore domain potassium channel. B-score at 10 µM. HEK293 KCNK9, FluxOR thallium flux fluorescence; active compounds read low. hit rate 1.2% among 310,000. AID 488922;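 active means ratio B-score over 3 SD below the library mean, with starting fluorescence within 5 SD of its mean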;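 further: negative B-score means less thallium flux so channel inhibition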
Target sequence (Q9NPC2 whole entry, looked up, the tested form may be a part): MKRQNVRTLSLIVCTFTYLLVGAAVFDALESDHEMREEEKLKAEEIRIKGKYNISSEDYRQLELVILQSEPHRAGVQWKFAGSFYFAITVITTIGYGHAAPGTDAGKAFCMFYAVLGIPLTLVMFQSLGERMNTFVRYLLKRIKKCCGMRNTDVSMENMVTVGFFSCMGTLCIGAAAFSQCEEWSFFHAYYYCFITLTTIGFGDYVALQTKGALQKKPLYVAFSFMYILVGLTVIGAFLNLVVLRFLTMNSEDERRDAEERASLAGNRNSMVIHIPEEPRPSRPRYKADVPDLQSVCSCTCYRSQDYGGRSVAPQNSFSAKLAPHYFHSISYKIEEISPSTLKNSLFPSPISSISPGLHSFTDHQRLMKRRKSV
hERG rescue = compounds protecting human hERG from proarrhythmic drug block; CHO-hERG, FluxOR thallium flux, dofetilide IC70 present; activation (rescue from dofetilide block), less the hit threshold, % at 10 µM; hit rate 0.51% among 310,000; AID 1511;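 active means activation above the mean of controls blocked by dofetilide plus 5 SD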;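 further: thallium influx through hERG after potassium depolarization seen as dye fluorescence rise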
Kir21 block = blocks the mouse Kir2.1 inward-rectifier potassium channel. P35561. HEK293-Kir2.1, FluxOR thallium flux fluorescence; active compounds read low. B-score at 10 µM. AID 1672. hit rate 0.85% among 310,000;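 active means fluorescence ratio B-score at or below minus 3 SD of library scores, with starting-brightness B-score within 2 SD, cut at about -4.2 in these data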;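 further: channel flux triggered by added potassium and thallium sulfate stimulus; B-score of peak minus minimum fluorescence over baseline after thallium stimulus; more negative B-score means stronger Kir2.1 block with less thallium influx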
KCNQ1 pot = human KCNQ1 channel potentiation or activation. hit rate 0.35% among 310,000. AID 2648. P51787. CHO-K1 KCNQ1, thallium flux FluxOR fluorescence; active compounds read high. B-score at 10 µM;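 active means fluorescence ratio B-score, a plate-corrected score, at least three library SD, with initial intensity B-score within 5 SD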
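System: Stable KCNQ1 CHO-K1 line | Incubation: 90 min dye loading and 20 min compound exposure, both at room temperature | Measure: Ratio B score | Medium: Assay buffer for compound exposure, DMSO matched across wells | Compound dosing: Single-concentration screen | Probe or stimulus: K+/Tl+ depolarizing stimulus | Measured by: Kinetic FluxOR fluorescence, 10 s baseline plus 110 s post-stimulus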
KCNK3 inh = human KCNK3 channel inhibition, primary screen. O14649. CHO-KCNK3 thallium flux, FluxOR fluorescence; active compounds read low. B-score at 10 µM. hit rate 0.84% among 340,000;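 active means B-score under library mean minus 4 SD, starting fluorescence ratio at most library mean plus 5 SD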;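 further: more negative B-score means stronger inhibition of thallium flux through KCNK3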
KCNQ1 block = human KCNQ1 channel inhibition; P51787; CHO-K1 KCNQ1, FluxOR thallium flux fluorescence; active compounds read high; B-score at 10 µM; hit rate 1.3% among 310,000;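 active means compounds whose thallium flux B-score, printed positive for inhibition, exceeds three library SD while starting fluorescence stays within three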;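 further: channel opened by potassium depolarization with thallium stimulus after 20 min compound exposure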
KCNK9 block conf = human KCNK9 inhibitor confirmation; shares compounds with KCNK9 inh; hit rate 43% among 4,900; HEK293 KCNK9 cells, FluxOR thallium flux fluorescence; inhibition, % at 10 µM;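 active means thallium signal inhibited by more than 5 SD of the compound-free buffer control wells, on both duplicate plates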;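 further: 0% = assay buffer control wells without compound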
Kir21 sel = selectivity of KCNK9 modulators against mouse Kir2.1; Kir2.1 cells, FluxOR thallium flux fluorescence; shares compounds with KCNK9 inh; inhibition, % at 10 µM; hit rate 4% among 4,900;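 active means thallium signal drop more than 5 SD beyond the mean of the no-compound control wells, seen in both duplicate plates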;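 further: signal is fluorescence rise after thallium addition divided by baseline fluorescence; plate controls were assay buffer only for no effect and full block by chlorpromazine control for full effect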
HEK293 Tl ctr = second counter-screen for KCNK9 modulators: effect in non-induced cells. shares compounds with KCNK9 inh. non-induced KCNK9-HEK293, FluxOR thallium flux. inhibition, % at 10 µM. hit rate 40% among 4,900;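 active means thallium signal drop beyond 5 SD of the untreated control mean, on both duplicate plates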;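 further: plate controls were buffer only IC0 wells for no effect and SID17386958 at its maximal inhibitory level for full effect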
The depositor's hits bear a star; i = inactive; · = no result given. Compounds with a hit are over-represented: about 3.7% of the library has one in this group of screens.

SMILES	KCNK9 inh	hERG rescue	Kir21 block	KCNQ1 pot	KCNK3 inh	KCNQ1 block	KCNK9 block conf	Kir21 sel	HEK293 Tl ctr
O=C(C1CC(c2cccc(Br)c2)=NO1)N1CCc2ccccc2C1 (stereo not drawn)	i	-8.8	-1.08	i	i	i	i	i	i
CC(C)S(=O)(=O)c1nsc2nc(=O)c(/C=C3\C=Nc4ccccc43)c(N)n12	i	-22.0	0.38	i	i	i	i	i	i
CCOP(=O)(OCC)c1nc(-c2cccc3ccccc23)oc1NCCc1ccc(OC)cc1	i	-12.4	-0.26	i	i	i	i	i	28.5%*
CSc1ccc(CN(C)C(=O)CCNS(=O)(=O)c2ccc(C)c(C)c2)cc1	i	-16.7	-2.94	i	i	i	i	i	i
O=C(c1ccccc1)c1c2c(cc3sc4ccccc4[n+]13)-c1cccc3cccc-2c13	·	·	·	·	i	·	·	·	·
COc1ccc(OCC(=O)NC(=S)Nc2ccc3c4c(cccc24)CC3)cc1	i	2.1	0.04	i	i	i	i	i	i
O=C(CSc1nc2nc(-c3cccs3)cc(C(F)(F)F)c2c(=O)[nH]1)Nc1c(F)c(F)c(F)c(F)c1F	i	-12.8	0.17	i	i	10*	i	i	i
COc1ccc(OC)c(C(=O)COC(=O)c2[nH]c(C)c(C(C)=O)c2C)c1	·	·	·	·	i	·	·	·	·
O=C(O)CC(Cc1ccccc1)(C(=O)O)c1ccccc1 (stereo not drawn)	i	-5.2	0.75	i	i	i	·	·	·
N#Cc1ccccc1OCC(=O)NC(=O)NC1CCS(=O)(=O)C1 (stereo not drawn)	·	·	·	·	i	·	·	·	·
Cc1ccc2nc(NCC(=O)NN)nc(-c3ccccc3)c2c1	i	-4.8	1.39	i	i	i	i	i	i
Cc1ccccc1C(=O)N(CC(=O)Nc1sc(C)c(C)c1C(N)=O)C1CCCC1	i	-4.0	-0.7	i	i	i	·	·	·
COc1ccc(OC)c(S(=O)(=O)N2CCN(C(=O)c3cc(C4CC4)nn3-c3ccccc3)CC2)c1	·	·	·	·	i	·	·	·	·
COc1ccc(C(c2nnnn2Cc2ccccc2)N2CCN(c3nc4ccccc4s3)CC2)cc1OC (stereo not drawn)	-8.73*	-10.4	-0.41	i	i	i	i	i	i
CC(C)(C)c1ccc(C(=O)N2CCCC2c2cccs2)cc1 (stereo not drawn)	i	-10.7	0.32	i	i	i	i	i	i
Cc1ccc(S(=O)(=O)N(CC(=O)N2CCc3ccccc3C2)c2ccc(Cl)c(Cl)c2)cc1	i	-7.0	0.64	i	i	i	·	·	·
COc1cccc(Nc2nc(-c3sc(NC(=O)c4ccco4)nc3C)cs2)c1	-10.6*	-25.5	-2.88	i	i	i	49.5%*	i	i
CCCc1nc(SCC(=O)N2c3ccccc3CC2C)c2c(C)c(C)sc2n1 (stereo not drawn)	i	-6.9	-0.37	i	i	i	i	i	i
Nc1c(-c2ccccc2)c(CSc2nc3ccccc3[nH]2)nn1-c1ccc(Cl)cc1	-9.28*	-8.2	-1.24	i	i	i	60.0%*	i	28.5%*
COc1ccccc1NS(=O)(=O)c1ccc(C)c(NS(=O)(=O)c2cc(NC(C)=O)ccc2OC)c1	·	·	·	·	i	·	·	·	·
COc1ccc(C(=O)c2coc3ccc(O)c(CN4CCCCC4)c23)cc1	i	-10.5	-3.82	i	i	i	i	i	i
COc1ccc2c(c1)CCCC21NC(=O)N(CC(=O)NCc2cccs2)C1=O (stereo not drawn)	·	·	·	·	i	·	·	·	·
O=C(CSCc1ccc(Br)cc1)NCCc1ccccc1	i	-9.0	-4.8*	i	i	i	i	i	i

Screening data as filed in PubChem BioAssay.
